Activity calls are given as the source filed them. No cut-off for these calls is given here.

One assay deals with Plasmodium yoelii nigeriensis. Put plainly: Antimalarial activity in multidrug-resistant Plasmodium yoelii nigeriensis infected Swiss mouse assessed as disease cure at 96 mg/kg, po two devided dose daily for 4 days by 28 day survival assay. Format: functional.
Details: not given
The method in brief:
(§1)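 Swiss mice of either sex (20 2 g) inoculated ip with 1 × 10⁶ MDR P. yoelii nigeriensis (chloroquine-, mefloquine-, halofantrine-resistant) parasites on day 0. Five mice per dose. Oral dosing in groundnut oil (0.1 mL per dose) from day 0 to 3, as two divided doses daily. Thin blood smears on day 4, then twice weekly to day 28. Mice without patent infection by day 28 scored cured; % protection = fraction of mice cured. β-arteether as positive control.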
Take `C=C(c1ccccc1)[C@@H]1CO[C@@]2(CC[C@@]3(C)[C@H](CC[C@@H]4[C@@H]3CC[C@]3(C)[C@@H]([C@H](C)C(C)=O)CC[C@@H]43)C2)OO1` (relative stereo; form 2): the Activity was 60%. On the same count and under the same terms, to `C=C(c1ccc(Cl)cc1)[C@@H]1CO[C@@]2(CC[C@@]3(C)[C@H](CC[C@@H]4[C@@H]3CC[C@]3(C)[C@@H](C(C)=O)CC[C@@H]43)C2)OO1` (relative stereo; form 2) belongs “Active”. For the compound `C=C(c1ccc(F)cc1)[C@@H]1CO[C@@]2(CC[C@@]3(C)[C@H](CC[C@@H]4[C@@H]3CC[C@]3(C)[C@@H]([C@H](C)C(C)=O)CC[C@@H]43)C2)OO1` (relative stereo; form 2), the Activity stood at 60%.

Turning to `C=C(c1ccc(F)cc1)[C@@H]1CO[C@@]2(CC[C@@]3(C)[C@H](CC[C@@H]4[C@@H]3CC[C@]3(C)[C@@H]([C@H](C)C(C)=O)CC[C@@H]43)C2)OO1` (relative stereo; form 1) [listing 1 of 2 here], the outcome was inactive. The same measure, in the same setting: the same measure for `C=C(c1ccc(Cl)cc1)[C@@H]1CO[C@@]2(CC[C@@]3(C)[C@H](CC[C@@H]4[C@@H]3CC[C@]3(C)[C@@H](C(C)=O)CC[C@@H]43)C2)OO1` (relative stereo; form 1) [listing 1 of 2 here]: “inactive”. The same measure, in the same setting: the same measure for `C=C(c1ccc(Br)cc1)[C@@H]1CO[C@@]2(CC[C@@]3(C)[C@H](CC[C@@H]4[C@@H]3CC[C@]3(C)[C@@H](C(C)=O)CC[C@@H]43)C2)OO1` (relative stereo; form 2) [listing 1 of 2 here]: “inactive”; for `C=C(c1ccc(F)cc1)[C@@H]1CO[C@@]2(CC[C@@]3(C)[C@H](CC[C@@H]4[C@@H]3CC[C@]3(C)[C@@H](O)CC[C@@H]43)C2)OO1` (relative stereo; form 1): “inactive”.

In another assay the test system is Plasmodium yoelii nigeriensis. Nature of the assay: Antimalarial activity in multidrug-resistant Plasmodium yoelii nigeriensis infected Swiss mouse assessed as suppression of parasitaemia at 96 mg/kg, po two devided dose daily for 4 days. The assay is classed as functional. The following applies: 96 mg/kg. The gist of the method: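 Swiss mice of either sex (20 2 g) inoculated ip with 1 × 10⁶ MDR P. yoelii nigeriensis parasites on day 0. Five mice per dose, given oral doses in groundnut oil from day 0 to 3, twice daily. Parasitaemia read from thin blood smears on day 4. Suppression = [(C − T)/C] × 100 versus untreated controls. 100% means no parasites seen in 50 oil-immersion fields.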
`C=C(c1ccc(Cl)cc1)[C@@H]1CO[C@@]2(CC[C@@]3(C)[C@H](CC[C@@H]4[C@@H]3CC[C@]3(C)[C@@H](C(C)=O)CC[C@@H]43)C2)OO1` (relative stereo; form 1) [listing 2 of 2 here]: the Activity came out at 90.98%. Still for that read-out and setting: the same measure for `C=C(c1ccccc1)[C@@H]1CO[C@@]2(CC[C@@]3(C)[C@H](CC[C@@H]4[C@@H]3CC[C@]3(C)[C@@H]([C@H](C)C(C)=O)CC[C@@H]43)C2)OO1` (relative stereo; form 2): 100%; for `C=C(c1ccccc1)[C@@H]1CO[C@@]2(CC[C@@]3(C)[C@H](CC[C@@H]4[C@@H]3CC[C@]3(C)[C@@H]([C@H](C)C(C)=O)CC[C@@H]43)C2)OO1` (relative stereo; form 1): 94.31%; for `C=C(c1ccc(Br)cc1)[C@@H]1CO[C@@]2(CC[C@@]3(C)[C@H](CC[C@@H]4[C@@H]3CC[C@]3(C)[C@@H]([C@H](C)CCC(=O)OC)CC[C@@H]43)C2)OO1` (relative stereo; form 2): 18.57%. On the same count and under the same terms, to `C=C(c1ccccc1)[C@@H]1CO[C@@]2(CC[C@@]3(C)[C@H](CC[C@@H]4[C@@H]3CC[C@]3(C)[C@@H]([C@H](C)CCC(=O)OC)CC[C@@H]43)C2)OO1` (relative stereo; form 2) belongs 43.56%; to `C=C(c1ccc(Br)cc1)[C@@H]1CO[C@@]2(CC[C@@]3(C)[C@H](CC[C@@H]4[C@@H]3CC[C@]3(C)[C@@H]([C@H](C)C(C)=O)CC[C@@H]43)C2)OO1` (relative stereo; form 1), 56.73%.

Regarding `C=C(c1ccc(Cl)cc1)[C@@H]1CO[C@@]2(CC[C@@]3(C)[C@H](CC[C@@H]4[C@@H]3CC[C@]3(C)[C@@H]([C@H](C)C(C)=O)CC[C@@H]43)C2)OO1` (relative stereo; form 2), the Activity came to 34.65%. Same read-out and setting: to `C=C(c1ccc(Cl)cc1)[C@@H]1CO[C@@]2(CC[C@@]3(C)[C@H](CC[C@@H]4[C@@H]3CC[C@]3(C)[C@@H]([C@H](C)C(C)=O)CC[C@@H]43)C2)OO1` (relative stereo; form 1) belongs 100%. The same measure, in the same setting: the same measure for `C=C(c1ccc(Br)cc1)[C@@H]1CO[C@@]2(CC[C@@]3(C)[C@H](CC[C@@H]4[C@@H]3CC[C@]3(C)[C@@H](C(C)=O)CC[C@@H]43)C2)OO1` (relative stereo; form 2) [listing 2 of 2 here]: 89.78%; for `C=C(c1ccc(F)cc1)[C@@H]1CO[C@@]2(CC[C@@]3(C)[C@H](CC[C@@H]4[C@@H]3CC[C@]3(C)[C@@H]([C@H](C)C(C)=O)CC[C@@H]43)C2)OO1` (relative stereo; form 1) [listing 2 of 2 here]: 86.26%; for `C=C(c1ccc(F)cc1)[C@@H]1CO[C@@]2(CC[C@@]3(C)[C@H](CC[C@@H]4[C@@H]3CC[C@]3(C)[C@@H]([C@H](C)CCC(=O)OC)CC[C@@H]43)C2)OO1` (relative stereo; form 2): 33.13%. Still for that read-out and setting: to `C=C(c1ccc(Br)cc1)[C@@H]1CO[C@@]2(CC[C@@]3(C)[C@H](CC[C@@H]4[C@@H]3CC[C@]3(C)[C@@H](O)CC[C@@H]43)C2)OO1` (relative stereo; form 1) belongs 76.52%; to `C=C(c1ccccc1)[C@@H]1CO[C@@]2(CC[C@@]3(C)[C@H](CC[C@@H]4[C@@H]3CC[C@]3(C)[C@@H]([C@H](C)CCC(=O)OC)CC[C@@H]43)C2)OO1` (relative stereo; form 1), 20.6%; to `C=C(c1ccccc1)[C@@H]1CO[C@@]2(CC[C@@]3(C)[C@H](CC[C@@H]4[C@@H]3CC[C@]3(C)[C@@H](C(C)=O)CC[C@@H]43)C2)OO1` (relative stereo; form 1), 79.89%. `C=C(c1ccc(F)cc1)[C@@H]1CO[C@@]2(CC[C@@]3(C)[C@H](CC[C@@H]4[C@@H]3CC[C@]3(C)[C@@H]([C@H](C)C(C)=O)CC[C@@H]43)C2)OO1` (relative stereo; form 2): the Activity amounted to 100%. In the case of `C=C(c1ccc(Br)cc1)[C@@H]1CO[C@@]2(CC[C@@]3(C)[C@H](CC[C@@H]4[C@@H]3CC[C@]3(C)[C@@H]([C@H](C)C(C)=O)CC[C@@H]43)C2)OO1` (relative stereo; form 2), the Activity is recorded as 41.83%. The same measure, in the same setting: the same measure for `C=C(c1ccc(Cl)cc1)[C@@H]1CO[C@@]2(CC[C@@]3(C)[C@H](CC[C@@H]4[C@@H]3CC[C@]3(C)[C@@H]([C@H](C)CCC(=O)OC)CC[C@@H]43)C2)OO1` (relative stereo; form 2): 45.23%; for `C=C(c1ccc(F)cc1)[C@@H]1CO[C@@]2(CC[C@@]3(C)[C@H](CC[C@@H]4[C@@H]3CC[C@]3(C)[C@@H]([C@H](C)CCC(=O)OC)CC[C@@H]43)C2)OO1` (relative stereo; form 1): 45.31%. The same measure, in the same setting: to `C=C(c1ccc(Cl)cc1)[C@@H]1CO[C@@]2(CC[C@@]3(C)[C@H](CC[C@@H]4[C@@H]3CC[C@]3(C)[C@@H]([C@H](C)CCC(=O)OC)CC[C@@H]43)C2)OO1` (relative stereo; form 1) belongs 56.02%; to `C=C(c1ccccc1)[C@@H]1CO[C@@]2(CC[C@@]3(C)[C@H](CC[C@@H]4[C@@H]3CC[C@]3(C)[C@@H](O)CC[C@@H]43)C2)OO1` (relative stereo; form 1), 69.36%.

As to `C=C(c1ccc(Br)cc1)[C@@H]1CO[C@@]2(CC[C@@]3(C)[C@H](CC[C@@H]4[C@@H]3CC[C@]3(C)[C@@H]([C@H](C)CCC(=O)OC)CC[C@@H]43)C2)OO1` (relative stereo; form 1), the Activity is on record as 64.31%.

The subject of the next assay is Plasmodium yoelii nigeriensis. Put plainly: Antimalarial activity in multidrug-resistant Plasmodium yoelii nigeriensis infected Swiss mouse assessed as disease cure at 48 mg/kg, po two devided dose daily for 4 days by 28 day survival assay. The assay is classed as functional, organism-based. Further details: dose 48 mg/kg.
Details: not given
The gist of the method:
as §1
Consider `C=C(c1ccc(Cl)cc1)[C@@H]1CO[C@@]2(CC[C@@]3(C)[C@H](CC[C@@H]4[C@@H]3CC[C@]3(C)[C@@H](C(C)=O)CC[C@@H]43)C2)OO1` (relative stereo; form 2), for which the outcome was Active. The same measure, in the same setting: to `C=C(c1ccc(F)cc1)[C@@H]1CO[C@@]2(CC[C@@]3(C)[C@H](CC[C@@H]4[C@@H]3CC[C@]3(C)[C@@H](C(C)=O)CC[C@@H]43)C2)OO1` (relative stereo; form 1) belongs “inactive”.

For the origin of these results see ChEMBL document CHEMBL2177062, “Bile acid-based 1,2,4-trioxanes: synthesis and antimalarial assessment” (J Med Chem, 2012).
